The record followed here is ChEMBL document CHEMBL1799919, “Design, synthesis, biological evaluation, and structure-activity relationships of substituted phenyl 4-(2-oxoimidazolidin-1-yl)benzenesulfonates as new tubulin inhibitors mimicking combretastatin A-4” (J Med Chem, 2011).

Experiment [1] deals with M21. The experiment is described as follows: Cell cycle arrest in human M21 cells assessed as accumulation at S phase at 5 times IC50 after 24 hrs using propidium iodide staining by flow cytometric analysis (reference value: 30%). It is filed as functional. Background: Flow cytometry measures light scatter and fluorescence of single cells or particles in a stream.
Experiment [2] relates to M21. The experiment is described as follows: Antiproliferative activity against human M21 cells after 48 hrs by sulforhodamine B assay. It is filed as functional, cell-based. Conditions: M21, 48 h. A general note: The SRB assay estimates cell density from bound dye.
In another experiment the test system is MCF7. Nature of the experiment: Antiproliferative activity against human MCF7 cells after 48 hrs by sulforhodamine B assay. The class given is functional, cell-based. Conditions: MCF7, 48 h.
The subject of experiment [3] is M21. Nature of the experiment: Disruption of cytoskeleton microtubule structure of human M21 cells at 5 times IC50 after 16 hrs by indirect immunofluorescence assay. It is filed as functional, cell-based. Summed up:
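Fixed in 3.7% formaldehyde, permeabilized with saponin, and stained with anti-β-tubulin (TUB 2.1), Alexa-488 secondary and DAPI. Microtubule structure scored by fluorescence microscopy.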

The subject of the next experiment is MDA-MB-231. Nature of the experiment: Displacement of N,N'-ethylenebis(iodoacetamide) from colchicine-binding site of beta-tubulin in human MDA-MB-231 cells at 1000 times IC50 preincubated for after 2 hrs before N,N'-ethylenebis(iodoacetamide) addition measured after 1.5 hrs by chemiluminescence assay. The class given is cell-based. Summed up:
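EBI (100 μM final) added for 1.5 h at 37 °C; controls received 0.5% DMSO. Lysates (20 μg protein) run on 10% SDS-PAGE and blotted with anti-β-tubulin (TUB 2.1). β-tubulin–EBI adduct band detected by ECL.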

For experiment [4], the system named is M21. Nature of the experiment: Cell cycle arrest in human M21 cells assessed as accumulation at G0/G1 phase at 5 times IC50 after 24 hrs using propidium iodide staining by flow cytometric analysis (reference value: 61%). It is filed as functional.
The subject of experiment [5] is M21. Nature of the experiment: Cell cycle arrest in human M21 cells assessed as accumulation at G2/M phase at 5 times IC50 after 24 hrs using propidium iodide staining by flow cytometric analysis (reference value: 9%). It is filed as functional.
A further experiment relates to HT-29. Nature of the experiment: Antiproliferative activity against human HT-29 cells after 48 hrs by sulforhodamine B assay. The class given is functional, cell-based. Conditions: HT-29, 48 h.

pIC50: −log10 of the molar value. The source made the active and inactive calls. No cut-off for these calls is given here.

As a reminder, the pIC50 is the IC50 on a negative log10 scale, so that one unit is a factor of ten. On to `Cc1ccc(OS(=O)(=O)c2ccc(N3CCNC3=O)cc2)cc1`, for which the Activity with M21 [1] is listed as 13%; with M21 [4] it was 32%; in the experiment on M21 [5] it was 55%. In addition, the results for the pIC50 in the experiment with M21 [2], in the experiment with MCF7 and in the experiment with HT-29 were 7.03, 6.82 and 6.92, respectively. For the same compound, the outcome in the experiment on M21 [3] was Active. The inhibition entry in the experiment with MDA-MB-231 is “inactive”.

Regarding `O=C1NCCN1c1ccc(S(=O)(=O)Oc2cc(F)cc(F)c2)cc1`, the values for the Activity in the experiment on M21 [1], with M21 [4] and in the experiment with M21 [5] were 29%, 12% and 59%, respectively. Also, the pIC50 is 7.82 with M21 [2], 7.33 in the experiment on MCF7 and 7.44 with HT-29. Moreover, the outcome in the experiment on M21 [3] was Active. In the experiment with MDA-MB-231, the inhibition result is “Active”.

Consider `CCOc1ccccc1OS(=O)(=O)c1ccc(N2CCNC2=O)cc1`, for which the Activity in the experiment on M21 [1] is 19%; in the experiment with M21 [4], 1%; in the experiment with M21 [5], 80%. Further, the results for the pIC50 with M21 [2], with MCF7 and with HT-29 were 7.62, 7.08 and 7.40, respectively. Besides, the outcome in the experiment with M21 [3] was Active. In the experiment on MDA-MB-231, the inhibition result is “Active”.

With `O=C1NCCN1c1ccc(S(=O)(=O)Oc2ccc3[nH]ccc3c2)cc1`, the Activity worked out at 17% in the experiment with M21 [1], 19% in the experiment on M21 [4] and 64% in the experiment with M21 [5]. The figures for the pIC50 in the experiment on M21 [2], in the experiment on MCF7 and in the experiment with HT-29 were 7.19, 7.00 and 7.15, respectively. The outcome with M21 [3] was Active. Further, in the experiment with MDA-MB-231, the inhibition entry is “Active”.

Turning to `COc1ccc(OS(=O)(=O)c2ccc(N3CCNC3=O)cc2)cc1OC`, the Activity in the experiment with M21 [1] is reported as 19%; in the experiment with M21 [4] it was 1%; in the experiment on M21 [5], 80%. Besides, the figures for the pIC50 with M21 [2], with MCF7 and with HT-29 were 7.35, 7.06 and 7.17, respectively. The outcome in the experiment on M21 [3] was Active. For the same compound, the inhibition entry in the experiment on MDA-MB-231 was “Active”.

As to `O=C1NCCN1c1ccc(S(=O)(=O)Oc2ccc(F)cc2F)cc1`, the results for the Activity in the experiment on M21 [1], in the experiment on M21 [4] and with M21 [5] were 26%, 2% and 72%, respectively. Moreover, the pIC50 is 7.46 in the experiment with M21 [2], 7.26 in the experiment with MCF7 and 7.39 in the experiment with HT-29. The outcome with M21 [3] was Active. Further, the inhibition entry in the experiment with MDA-MB-231 is “Active”.

On to `COc1cccc(OS(=O)(=O)c2ccc(N3CCNC3=O)cc2)c1`, for which the Activity in the experiment on M21 [1] was 1%; with M21 [4] it was 1%; in the experiment with M21 [5], 98%. For the same compound, the results for the pIC50 in the experiment on M21 [2], in the experiment with MCF7 and with HT-29 were 7.62, 7.47 and 7.54, respectively. The outcome with M21 [3] was Active. The inhibition entry in the experiment with MDA-MB-231 was “Active”.

`Cc1cccc(OS(=O)(=O)c2ccc(N3CCNC3=O)cc2)c1`: the Activity in the experiment on M21 [1] was 0%; in the experiment with M21 [4] it was 1%; in the experiment with M21 [5] it was 99%. The values for the pIC50 with M21 [2], in the experiment on MCF7 and with HT-29 were 7.27, 7.24 and 7.12, respectively. Further, in the experiment on M21 [3], the result was Active. For the same compound, in the experiment on MDA-MB-231, the inhibition result was “Active”.

`O=C1NCCN1c1ccc(S(=O)(=O)Oc2cc(F)c(F)c(F)c2)cc1`: the Activity in the experiment on M21 [1] was 31%; in the experiment on M21 [4], 4%; in the experiment with M21 [5], 65%. Also, the negative-log IC50 (pIC50) in the experiment with M21 [2] was 7.37; in the experiment with MCF7, 7.04; in the experiment with HT-29 it was 7.14. The result with M21 [3] was Active. Moreover, the inhibition entry in the experiment with MDA-MB-231 was “Active”.

With `Cc1ccccc1OS(=O)(=O)c1ccc(N2CCNC2=O)cc1`, the Activity in the experiment on M21 [1] was 15%; in the experiment on M21 [4] it was 11%; with M21 [5] it was 74%. Further, the figures for the negative logarithm of the IC50 (pIC50) in the experiment on M21 [2], in the experiment with MCF7 and in the experiment on HT-29 were 7.59, 7.52 and 7.48, respectively. The outcome in the experiment on M21 [3] was Active. Also, in the experiment on MDA-MB-231, the inhibition entry was “Active”.

For the compound `O=C1NCCN1c1ccc(S(=O)(=O)Oc2cc(Cl)c(Cl)cc2Cl)cc1`, the Activity with M21 [1] stood at 0%; with M21 [4], 1%; in the experiment with M21 [5], 99%. The results for the pIC50 with M21 [2], with MCF7 and with HT-29 were 7.51, 7.52 and 7.52, respectively. The result with M21 [3] was Active. Besides, in the experiment on MDA-MB-231, the inhibition result is “Active”.

In the case of `Cc1cc(C)c(OS(=O)(=O)c2ccc(N3CCNC3=O)cc2)cc1C`, the Activity in the experiment with M21 [1] amounted to 20%; with M21 [4] it was 1%; with M21 [5] it was 79%. Also, the results for the pIC50 with M21 [2], with MCF7 and with HT-29 were 7.39, 7.18 and 7.38, respectively. For the same compound, the result in the experiment with M21 [3] was Active. Further, the inhibition result in the experiment on MDA-MB-231 was “Active”.

Regarding `O=C1NCCN1c1ccc(S(=O)(=O)Oc2cccc([N+](=O)[O-])c2)cc1`, the Activity with M21 [1] stood at 13%; in the experiment with M21 [4], 56%; with M21 [5] it was 31%. The figures for the pIC50 with M21 [2], in the experiment with MCF7 and in the experiment with HT-29 were 7.32, 7.22 and 7.00, respectively. The result in the experiment with M21 [3] was Active. Besides, in the experiment with MDA-MB-231, the inhibition result was “Active”.

With `CCCc1ccc(OS(=O)(=O)c2ccc(N3CCNC3=O)cc2)cc1`, the Activity in the experiment with M21 [1] was 18%; with M21 [4] it was 1%; in the experiment on M21 [5], 81%. The negative logarithm of the IC50 (pIC50) in the experiment with M21 [2] is 7.23; in the experiment on MCF7 it was 6.96; in the experiment on HT-29 it was 7.11. Moreover, the result in the experiment with M21 [3] was Active. For the same compound, the inhibition result in the experiment with MDA-MB-231 is “Active”.

`CCc1ccccc1OS(=O)(=O)c1ccc(N2CCNC2=O)cc1`: the Activity stood at 0% with M21 [1], 0% in the experiment on M21 [4] and 100% in the experiment with M21 [5]. Moreover, the pIC50 in the experiment on M21 [2] is 7.28; in the experiment on MCF7, 7.06; in the experiment on HT-29, 7.21. The outcome in the experiment on M21 [3] was Active. For the same compound, in the experiment on MDA-MB-231, the inhibition result was “Active”.

Regarding `Cc1ccc(OS(=O)(=O)c2ccc(N3CCNC3=O)cc2)c(C)c1`, the Activity with M21 [1] is given as 0%; with M21 [4] it was 0%; with M21 [5] it was 100%. For the same compound, the pIC50 with M21 [2] is 7.41; in the experiment on MCF7, 7.30; in the experiment with HT-29, 7.29. Besides, the result in the experiment on M21 [3] was Active. In addition, in the experiment with MDA-MB-231, the inhibition entry is “Active”.

For `CCCOc1ccc(OS(=O)(=O)c2ccc(N3CCNC3=O)cc2)cc1`, the Activity came to 6% in the experiment on M21 [1], 0% in the experiment with M21 [4] and 94% in the experiment on M21 [5]. Further, the pIC50 in the experiment on M21 [2] was 7.02; in the experiment with MCF7, 6.85; in the experiment with HT-29, 6.96. Besides, in the experiment with M21 [3], the result was Active. The inhibition entry in the experiment on MDA-MB-231 was “Active”.

As to `Cc1cccc(OS(=O)(=O)c2ccc(N3CCNC3=O)cc2)c1C`, the figures for the Activity in the experiment with M21 [1], in the experiment on M21 [4] and with M21 [5] were 32%, 5% and 63%, respectively. Further, the values for the pIC50 in the experiment with M21 [2], in the experiment with MCF7 and with HT-29 were 7.77, 7.30 and 7.51, respectively. For the same compound, in the experiment with M21 [3], the result was Active. The inhibition entry with MDA-MB-231 is “Active”.

As for `O=C1NCCN1c1ccc(S(=O)(=O)Oc2ccccc2F)cc1`, the Activity in the experiment with M21 [1] was found to be 34%; in the experiment with M21 [4] it was 18%; in the experiment with M21 [5] it was 48%. Besides, the results for the pIC50 with M21 [2], in the experiment on MCF7 and in the experiment on HT-29 were 7.47, 7.21 and 7.29, respectively. Further, the outcome in the experiment on M21 [3] was Active. For the same compound, in the experiment with MDA-MB-231, the inhibition result was “Active”.

For the compound `O=C1NCCN1c1ccc(S(=O)(=O)Oc2ccccc2I)cc1`, the Activity with M21 [1] is 25%; in the experiment on M21 [4], 4%; with M21 [5], 71%. Also, the results for the pIC50 in the experiment on M21 [2], in the experiment with MCF7 and in the experiment with HT-29 were 7.40, 7.15 and 7.26, respectively. Also, the result with M21 [3] was Active. In addition, the inhibition result with MDA-MB-231 is “Active”.

Regarding `Cc1cc(OS(=O)(=O)c2ccc(N3CCNC3=O)cc2)cc(C)c1C`, the Activity is 0% in the experiment with M21 [1], 0% in the experiment on M21 [4] and 99% with M21 [5]. The pIC50 in the experiment with M21 [2] is 7.82; in the experiment with MCF7 it was 7.31; in the experiment on HT-29 it was 7.47. Moreover, the result in the experiment on M21 [3] was Active. Moreover, the inhibition result with MDA-MB-231 was “Active”.

As for `O=C1NCCN1c1ccc(S(=O)(=O)Oc2cccc(F)c2)cc1`, the figures for the Activity in the experiment with M21 [1], in the experiment on M21 [4] and in the experiment on M21 [5] were 9%, 7% and 84%, respectively. In addition, the values for the pIC50 in the experiment on M21 [2], in the experiment with MCF7 and in the experiment on HT-29 were 7.51, 7.27 and 7.38, respectively. For the same compound, the result in the experiment with M21 [3] was Active. The inhibition result in the experiment with MDA-MB-231 was “Active”.
